High-throughput results: PubChem BioAssay, several laboratories
A selection: hits, their analogues and other compounds. The true share with any hit is near 4.7%.
IMP-1 inh = blocks Pseudomonas aeruginosa IMP-1 metallo-beta-lactamase | purified IMP-1, nitrocefin hydrolysis, epi-absorbance fluorescence | inhibition, % at 5.6 µM | actives 0.45% (n = 290,000);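 active = inhibition above the mean plus 3 SD of all compounds in the same screening run, cut at about 4.5% in these data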;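 also: 0% = IMP-1 with DMSO and 100% = DMSO wells lacking enzyme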
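Assay system: purified IMP-1; Quantity: IMP-1 0.2 nM before substrate addition; Medium: HEPES buffer pH 7.1 with ZnSO4 and Brij 35; Incubation: 15 min enzyme–compound preincubation, then 25 min nitrocefin reaction, 25 °C; Signal: fluorescence quenching readout, ex 480/em 530 nm; Controls: DMSO with and without IMP-1; Repeats: singlicate testing.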
Mdm2 MdmX PPI = disrupts the human Mdm2-MdmX interaction; actives 3% (n = 330,000); inhibition, % at 8 µM; O15151+Q00987; SaOS-2 split-luciferase Mdm2/MdmX complementation, luminescence;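 active = inhibition of at least 50% at 8 µM in the primary screen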
Target sequence (O15151 whole entry, looked up): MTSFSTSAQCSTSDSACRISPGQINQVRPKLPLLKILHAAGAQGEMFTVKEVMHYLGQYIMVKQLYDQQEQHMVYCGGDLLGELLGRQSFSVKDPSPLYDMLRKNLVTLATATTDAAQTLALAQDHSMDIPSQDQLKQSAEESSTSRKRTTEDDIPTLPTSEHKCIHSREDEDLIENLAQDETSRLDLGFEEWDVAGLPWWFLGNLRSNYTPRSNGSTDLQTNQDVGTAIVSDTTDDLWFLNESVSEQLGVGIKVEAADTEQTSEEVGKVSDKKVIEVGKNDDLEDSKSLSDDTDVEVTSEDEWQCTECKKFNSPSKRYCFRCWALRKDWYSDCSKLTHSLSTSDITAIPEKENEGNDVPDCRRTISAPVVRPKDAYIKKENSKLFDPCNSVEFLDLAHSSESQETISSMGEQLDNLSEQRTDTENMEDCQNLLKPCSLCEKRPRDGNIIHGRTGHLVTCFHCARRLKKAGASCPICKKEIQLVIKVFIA
Target sequence (Q00987 whole entry, looked up): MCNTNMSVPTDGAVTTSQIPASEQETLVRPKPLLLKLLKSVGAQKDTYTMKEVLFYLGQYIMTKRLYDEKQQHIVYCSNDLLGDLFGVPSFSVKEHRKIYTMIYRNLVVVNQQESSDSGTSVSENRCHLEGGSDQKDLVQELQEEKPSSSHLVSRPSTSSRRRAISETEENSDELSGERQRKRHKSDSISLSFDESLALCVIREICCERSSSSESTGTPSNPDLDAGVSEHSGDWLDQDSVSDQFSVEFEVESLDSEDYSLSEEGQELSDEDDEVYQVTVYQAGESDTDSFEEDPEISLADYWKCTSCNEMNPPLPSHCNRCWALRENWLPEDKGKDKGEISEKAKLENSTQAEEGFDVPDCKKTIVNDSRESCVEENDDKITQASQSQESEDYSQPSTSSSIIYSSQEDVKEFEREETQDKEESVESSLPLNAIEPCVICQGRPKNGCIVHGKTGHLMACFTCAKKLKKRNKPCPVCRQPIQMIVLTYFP
697 NFkB inh = inhibitors of the PMA/ionomycin-induced NF-kB reporter in 697 B cells; 697 B-cell NF-kB luciferase reporter, 16 h; actives 0.33% (n = 330,000); inhibition, % at 4 µM; in the data active = inhibition above about 35%
Jurkat NFkB inh = inhibitors of the PMA/ionomycin-induced NF-kB reporter in Jurkat cells; PMA/ionomycin-induced NF-kB luciferase reporter, luminescence; inhibition, % at 4 µM; actives 0.53% (n = 330,000); AID 435003; in the data active = inhibition above about 50%
VIM-2 inhibitor = inhibitors of Pseudomonas aeruginosa VIM-2 metallo-beta-lactamase; inhibition, % at 5.6 µM; AID 1527; actives 0.89% (n = 290,000); purified VIM-2, nitrocefin hydrolysis, epi-absorbance fluorescence;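 active = inhibition above the mean of all tested compounds plus 3 SD, cutoff set per screening run, cut at about 7.5% in these data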;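 also: red hydrolysis product quenches plate fluorescence so inhibitors raise well fluorescence; 0% = enzyme with DMSO and 100% = DMSO without enzyme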
aSyn UTR inh = 5' untranslated region of α-synuclein, MLPCN primary screen; alpha-synuclein 5'UTR reporter, inhibitor activity; inhibition, % (tested at 7.5 µM); actives 0.82% (n = 300,000); AID 1813; in the data active = inhibition above about 60%;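 also: H4 neuroglioblastoma cells stably carrying SNCA 5'UTR luciferase fusion; 0% = DMSO wells and 100% = positive control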
Mdm2-MdmX conf = confirmation of human Mdm2/MdmX interaction inhibitors. shares compounds with Mdm2 MdmX PPI. Mdm2-MdmX binding, luminescent assay. inhibition, % at 8 µM. actives 55% (n = 10,000). AID 489028; in the data active = inhibition above about 40%
Full FLuc ctr = counter-screen for Mdm2/MdmX inhibitors: full-length luciferase | AID 504607 | actives 77% (n = 6,200) | shares compounds with Mdm2 MdmX PPI | SaOS-2 full-length luciferase counterscreen, luminescence | inhibition, % at 8 µM;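 active = mean inhibition at 8 µM reaching about 37%, which flags the compound as non-specific, limit read from the data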;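 also: p53-null SaOS-2 cells with luciferase driven by a doxycycline-inducible promoter; compound on cells about two nights before reading with doxycycline added after day one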
The depositor's hits bear a star.

`O=c1c2ccccc2c(C=Nc2cccc(O)c2)c(O)n1-c1ccc2c(c1)OCO2` gave IMP-1 inh -2, Mdm2 MdmX PPI 82*, 697 NFkB inh -6, Jurkat NFkB inh 27, VIM-2 inhibitor 0, aSyn UTR inh -151 and Mdm2-MdmX conf 36.
CC(/C=N/NC(=O)c1cc(-c2ccc(Cl)cc2)nc2ccccc12)=C\c1ccco1 was read as IMP-1 inh -5, Mdm2 MdmX PPI 66*, 697 NFkB inh -12, Jurkat NFkB inh -10, VIM-2 inhibitor -2, aSyn UTR inh 85* and Mdm2-MdmX conf 0.
Cc1cccc(OCC(=O)NCC(=O)N/N=C/c2cc(Br)cc(Br)c2O)c1 was read as IMP-1 inh 1, Mdm2 MdmX PPI 56*, 697 NFkB inh -11, Jurkat NFkB inh 3, VIM-2 inhibitor -3, aSyn UTR inh 29, Mdm2-MdmX conf 77* and Full FLuc ctr 22.
`COc1ccc(-c2cc(C(=O)Nc3ccccc3O)c3ccccc3n2)cc1OC` gave IMP-1 inh -2, Mdm2 MdmX PPI 52*, 697 NFkB inh 31, Jurkat NFkB inh -4, VIM-2 inhibitor -3, aSyn UTR inh 15, Mdm2-MdmX conf 52* and Full FLuc ctr 107*.
For O=C(COc1coc(CN2CCc3ccccc3C2)cc1=O)Nc1ccccc1F the results were Mdm2 MdmX PPI 3, 697 NFkB inh 9, Jurkat NFkB inh -12 and aSyn UTR inh 7.
`CC(C)N(Cc1ccccc1)C(=O)COC(=O)c1c(F)cccc1F` gave Mdm2 MdmX PPI 8, 697 NFkB inh 17 and Jurkat NFkB inh 8.
COc1ncc(-c2ccc3c(c2)S(=O)(=O)c2cccc(C(=O)NCc4ccco4)c2C3=O)cn1 was read as Mdm2 MdmX PPI 53*, 697 NFkB inh -7, Jurkat NFkB inh 37 and Mdm2-MdmX conf 20.
Screening COc1ccccc1CN1CC(C(=O)NCc2c(F)ccc(C)c2F)CCC1=O (configuration not stated) returned IMP-1 inh 2, Mdm2 MdmX PPI -45, 697 NFkB inh -80, Jurkat NFkB inh -45, VIM-2 inhibitor 1 and aSyn UTR inh -72.
COc1ccc(-c2ccc3c(c2)S(=O)(=O)c2cccc(C(=O)NCc4cccc(OC(F)(F)F)c4)c2C3=O)cc1OC was read as Mdm2 MdmX PPI 73*, 697 NFkB inh 4, Jurkat NFkB inh 7 and Mdm2-MdmX conf -3.
For Cc1cc(-c2[nH]nc3c2C(c2ccsc2)C(C#N)=C(N)O3)c(C)s1 (configuration not stated) the results were IMP-1 inh -1, Mdm2 MdmX PPI 15, 697 NFkB inh 18, Jurkat NFkB inh 11, VIM-2 inhibitor -2 and aSyn UTR inh -12.
`Cc1nc(NC(=O)c2ccco2)sc1-c1csc(Nc2ccc(Cl)cc2Cl)n1` gave IMP-1 inh -2, Mdm2 MdmX PPI 30, 697 NFkB inh -15, Jurkat NFkB inh 1, VIM-2 inhibitor -6 and aSyn UTR inh -16.
`CCc1cc(=O)oc2c(CN3CCN(C)CC3)c(O)ccc12` gave IMP-1 inh -3, Mdm2 MdmX PPI 20, 697 NFkB inh 0, Jurkat NFkB inh -22, VIM-2 inhibitor -2 and aSyn UTR inh -3.
`N=c1n(CCN2CCCCC2)c2ccccc2n1CC(=O)c1ccc(Cl)c(Cl)c1` gave IMP-1 inh -2, Mdm2 MdmX PPI 42, 697 NFkB inh -12, Jurkat NFkB inh -6, VIM-2 inhibitor -1 and aSyn UTR inh 4.
Screening CCOC(=O)c1c(C)nc2sc(C(=O)Nc3ccccc3)c(N)c2c1-c1ccc(OC)cc1 returned IMP-1 inh -2, Mdm2 MdmX PPI 59*, 697 NFkB inh -74, Jurkat NFkB inh -31, VIM-2 inhibitor -5, aSyn UTR inh -191 and Mdm2-MdmX conf 35.
For COc1ccc(S(=O)(=O)NCc2cccnc2)cc1NC(=O)c1ccccc1 the results were IMP-1 inh -1, Mdm2 MdmX PPI 6, 697 NFkB inh 9, Jurkat NFkB inh 7, VIM-2 inhibitor -1 and aSyn UTR inh -3.
Screening CC1(C)CC(N=Cc2c(O)n(Cc3ccc4c(c3)OCO4)c(=O)c3ccccc23)CC(C)(C)N1 returned IMP-1 inh -4, Mdm2 MdmX PPI 93*, 697 NFkB inh 17, Jurkat NFkB inh 14, VIM-2 inhibitor 2, aSyn UTR inh 18, Mdm2-MdmX conf 40 and Full FLuc ctr 69*.
For CCN1CCN(c2c(Cl)cccc2NC(=O)c2ccc([N+](=O)[O-])o2)CC1 the results were IMP-1 inh -1, Mdm2 MdmX PPI 55*, 697 NFkB inh -17, Jurkat NFkB inh 40, VIM-2 inhibitor 0, aSyn UTR inh 79* and Mdm2-MdmX conf 28.
O=C(N/N=C/c1ccccc1O)c1cccc2ccccc12 was read as IMP-1 inh 0, Mdm2 MdmX PPI 53*, 697 NFkB inh -21, Jurkat NFkB inh 12, VIM-2 inhibitor 1, aSyn UTR inh 53, Mdm2-MdmX conf 53* and Full FLuc ctr 46*.
For O=C(NC1CC1)c1ccc(CN(c2ccccc2)S(=O)(=O)c2ccccc2)cc1 the results were IMP-1 inh -2, Mdm2 MdmX PPI -12, 697 NFkB inh -7, Jurkat NFkB inh -6, VIM-2 inhibitor -2 and aSyn UTR inh 17.
Screening COCCN(C(=O)CCl)C(C(=O)NC1CCCCC1)c1ccccc1C (configuration not stated) returned IMP-1 inh -4, Mdm2 MdmX PPI 97*, 697 NFkB inh -3, Jurkat NFkB inh 19, VIM-2 inhibitor -6, aSyn UTR inh -30, Mdm2-MdmX conf 72* and Full FLuc ctr 38*.
`O=C1c2ccccc2OC2(C=Cc3ccccc3O2)N1Cc1ccccc1` (configuration not stated) gave IMP-1 inh -2, Mdm2 MdmX PPI 54*, 697 NFkB inh -23, Jurkat NFkB inh 21, VIM-2 inhibitor -1, aSyn UTR inh -46, Mdm2-MdmX conf 48* and Full FLuc ctr 40*.
`O=C(NCCC1CCCCN1S(=O)(=O)c1ccc(F)cc1)C(=O)Nc1ccccc1F` (configuration not stated) gave Mdm2 MdmX PPI 6, 697 NFkB inh -7, Jurkat NFkB inh -2 and aSyn UTR inh -19.
For CCc1ccc(N2CC(C(=O)OCC(=O)Nc3ccc(C#N)cc3)CC2=O)cc1 (configuration not stated) the results were Mdm2 MdmX PPI 12, 697 NFkB inh 25 and Jurkat NFkB inh 11.
For CC(OC(=O)/C(C#N)=C/c1ccc(N(C)C)cc1)C(=O)N(C)Cc1ccccc1 (configuration not stated) the results were IMP-1 inh 0, Mdm2 MdmX PPI -2, 697 NFkB inh -25, Jurkat NFkB inh 7, VIM-2 inhibitor -1 and aSyn UTR inh -20.
